Values belong to the compound of their own block, whether it stands above or below them. Calls of active or inactive are those of the source. The rule behind the calls is not given here.
Key:
[1] = Growth inhibition of human M14 cells at 250 nM after 24 hrs by cell titer 96 cell proliferation assay; format: functional; settings: M14, 24 h, read-out: GI
Procedure, shortened: (§1)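 M14 cells seeded at 8×10^4 cells/mL in 96-well plates and left to adhere overnight. They were treated with 62.5, 125 or 250 nM compound or with DMSO control for up to 72 h. Dye was added for 4 h, followed by solubilization/stop solution, and absorbance was read at 570 nm, zeroed on medium-only wells. Inhibition is given as % versus control. Triplicates in three experiments.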

[2] = Growth inhibition of human M14 cells at 250 nM after 72 hrs by cell titer 96 cell proliferation assay; format: functional; settings: M14, 72 h, read-out: GI; procedure, shortened: as §1
[3] = Growth inhibition of human M14 cells at 250 nM after 48 hrs by cell titer 96 cell proliferation assay; format: functional; settings: M14, 48 h, read-out: GI; procedure, shortened: as §1
[4] = Growth inhibition of human H125 cells at 250 nM after 24 hrs by trypan blue dye exclusion assay; format: functional; settings: NCI-H125, 24 h, read-out: GI
Procedure, shortened: (§2)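 Cells seeded at 5×10^4 cells/mL and left to adhere overnight. They were then exposed to 7.8–250 nM compound or to DMSO vehicle, 3 wells per treatment, at 37°C in 5% CO2 for 24, 48 or 72 h. Trypsinized cells were counted by hemocytometer, and viability was scored by trypan blue exclusion. Read-out is viable cell number, mean ± SE of triplicate wells, from a representative experiment of at least three.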

[5] = Growth inhibition of human HT-29 cells at 250 nM after 24 hrs by trypan blue dye exclusion assay; format: functional; settings: HT-29, 24 h, read-out: GI; procedure, shortened: as §2
[6] = molecular target: T1, Telomerase reverse transcriptase (Homo sapiens, UniProt O14746); assay: Inhibition of telomerase activity in human HT-29 cells using biotin-labeled TeloTAGGG as primer at 250 nM preincubated for 48 hrs followed by primer addition measured after 30 mins by PCR-ELISA; format: cell-based
Procedure, shortened: (§3)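 Cells treated 48 h with 31.2–250 nM, then washed, lysed, and the supernatants stored at −80°C. Extracts were incubated 30 min with biotin-labeled primer for telomeric repeat extension. Products plus internal standard were PCR-amplified, hybridized to digoxigenin probes, captured on streptavidin plates, detected with peroxidase antibody, and read at 450 nm. Heat-inactivated extract (95°C, 10 min) served as negative control. Inhibition is % of untreated means; triplicate.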

[7] = molecular target: T1, Telomerase reverse transcriptase; assay: Inhibition of telomerase activity in human M14 cells using biotin-labeled TeloTAGGG as primer at 62.5 nM preincubated for 48 hrs followed by primer addition measured after 30 mins by PCR-ELISA; format: cell-based; procedure, shortened: as §3
[8] = molecular target: T1, Telomerase reverse transcriptase; assay: Inhibition of telomerase activity in human M14 cells using biotin-labeled TeloTAGGG as primer at 31.2 nM preincubated for 48 hrs followed by primer addition measured after 30 mins by PCR-ELISA; format: cell-based; procedure, shortened: as §3
[9] = Growth inhibition of human M14 cells at 250 nM after 24 hrs by trypan blue dye exclusion assay; format: functional; settings: M14, 24 h, read-out: GI; procedure, shortened: as §2
[10] = molecular target: T1, Telomerase reverse transcriptase; assay: Inhibition of telomerase activity in human MCF7 cells using biotin-labeled TeloTAGGG as primer preincubated for 48 hrs followed by primer addition measured after 30 mins by PCR-ELISA; format: cell-based; procedure, shortened: as §3
[11] = molecular target: T1, Telomerase reverse transcriptase; assay: Inhibition of telomerase activity in human HT-29 cells using biotin-labeled TeloTAGGG as primer preincubated for 48 hrs followed by primer addition measured after 30 mins by PCR-ELISA; format: cell-based; procedure, shortened: as §3
[12] = molecular target: T1, Telomerase reverse transcriptase; assay: Inhibition of telomerase activity in human HT-29 cells using biotin-labeled TeloTAGGG as primer at 31.2 nM preincubated for 48 hrs followed by primer addition measured after 30 mins by PCR-ELISA; format: cell-based; procedure, shortened: as §3
[13] = molecular target: T1, Telomerase reverse transcriptase; assay: Inhibition of telomerase activity in human H125 cells using biotin-labeled TeloTAGGG as primer at 31.2 nM preincubated for 48 hrs followed by primer addition measured after 30 mins by PCR-ELISA; format: cell-based; procedure, shortened: as §3
[14] = molecular target: T1, Telomerase reverse transcriptase; assay: Inhibition of telomerase activity in human M14 cells using biotin-labeled TeloTAGGG as primer at 125 nM preincubated for 48 hrs followed by primer addition measured after 30 mins by PCR-ELISA; format: cell-based; procedure, shortened: as §3
[15] = molecular target: T1, Telomerase reverse transcriptase; assay: Inhibition of telomerase activity in human MCF7 cells using biotin-labeled TeloTAGGG as primer at 31.2 nM preincubated for 48 hrs followed by primer addition measured after 30 mins by PCR-ELISA; format: cell-based; procedure, shortened: as §3
[16] = molecular target: T1, Telomerase reverse transcriptase; assay: Inhibition of telomerase activity in human H125 cells using biotin-labeled TeloTAGGG as primer at 125 nM preincubated for 48 hrs followed by primer addition measured after 30 mins by PCR-ELISA; format: cell-based; procedure, shortened: as §3
[17] = molecular target: T1, Telomerase reverse transcriptase; assay: Inhibition of telomerase activity in human H125 cells using biotin-labeled TeloTAGGG as primer at 62.5 nM preincubated for 48 hrs followed by primer addition measured after 30 mins by PCR-ELISA; format: cell-based; procedure, shortened: as §3
[18] = molecular target: T1, Telomerase reverse transcriptase; assay: Inhibition of telomerase activity in human H125 cells using biotin-labeled TeloTAGGG as primer at 250 nM preincubated for 48 hrs followed by primer addition measured after 30 mins by PCR-ELISA; format: cell-based; procedure, shortened: as §3
[19] = Growth inhibition of human HL60 cells at 250 nM after 24 hrs by trypan blue dye exclusion assay; format: functional; settings: HL-60, 24 h, read-out: GI; procedure, shortened: as §2
[20] = molecular target: T1, Telomerase reverse transcriptase; assay: Inhibition of telomerase activity in human H125 cells using biotin-labeled TeloTAGGG as primer preincubated for 48 hrs followed by primer addition measured after 30 mins by PCR-ELISA; format: cell-based; procedure, shortened: as §3
[21] = molecular target: T1, Telomerase reverse transcriptase; assay: Inhibition of telomerase activity in human M14 cells using biotin-labeled TeloTAGGG as primer at 250 nM preincubated for 48 hrs followed by primer addition measured after 30 mins by PCR-ELISA; format: cell-based; procedure, shortened: as §3
SH-SY5Y [22] = assay: Induction of apoptosis in human SH-SY5Y cells assessed as increase in caspase 3/7 activation at 31.2 nM after 24 hrs by caspase-glo 3/7 luminescence assay relative to control; format: functional
Procedure, shortened: (§4)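 SH-SY5Y cells seeded at 5×10^4 cells/mL and left to adhere overnight, then exposed to 7.8–31.2 nM for 24 h. Caspase-Glo 3/7 reagent, in a volume equal to the medium, was added for 1 h at 37°C. Luminescence from the cleaved aminoluciferin substrate was read and expressed relative to untreated control set at 1.0. DMSO-treated cells served as negative control. Triplicate wells.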

[23] = Growth inhibition of human MCF7 cells at 250 nM after 24 hrs by trypan blue dye exclusion assay; format: functional; settings: MCF7, 24 h, read-out: GI; procedure, shortened: as §2
SH-SY5Y [24] = assay: Induction of apoptosis in human SH-SY5Y cells assessed as increase in caspase 3/7 activation at 7.8 to 15.6 nM after 24 hrs by caspase-glo 3/7 luminescence assay; format: functional, cell-based; procedure, shortened: as §4
[25] = molecular target: T1, Telomerase reverse transcriptase; assay: Inhibition of telomerase activity in human MCF7 cells using biotin-labeled TeloTAGGG as primer at 250 nM preincubated for 48 hrs followed by primer addition measured after 30 mins by PCR-ELISA; format: cell-based; procedure, shortened: as §3
[26] = molecular target: T1, Telomerase reverse transcriptase; assay: Inhibition of telomerase activity in human MCF7 cells using biotin-labeled TeloTAGGG as primer at 125 nM preincubated for 48 hrs followed by primer addition measured after 30 mins by PCR-ELISA; format: cell-based; procedure, shortened: as §3
[27] = Growth inhibition of human SH-SY5Y cells at 250 nM after 24 hrs by trypan blue dye exclusion assay; format: functional; settings: read-out: GI; procedure, shortened: as §2
[28] = molecular target: T1, Telomerase reverse transcriptase; assay: Inhibition of telomerase activity in human MCF7 cells using biotin-labeled TeloTAGGG as primer at 62.5 nM preincubated for 48 hrs followed by primer addition measured after 30 mins by PCR-ELISA; format: cell-based; procedure, shortened: as §3
[29] = molecular target: T1, Telomerase reverse transcriptase; assay: Inhibition of telomerase activity in human HT-29 cells using biotin-labeled TeloTAGGG as primer at 62.5 nM preincubated for 48 hrs followed by primer addition measured after 30 mins by PCR-ELISA; format: cell-based; procedure, shortened: as §3
[30] = molecular target: T1, Telomerase reverse transcriptase; assay: Inhibition of telomerase activity in human M14 cells using biotin-labeled TeloTAGGG as primer preincubated for 48 hrs followed by primer addition measured after 30 mins by PCR-ELISA; format: cell-based; procedure, shortened: as §3
[31] = molecular target: T1, Telomerase reverse transcriptase; assay: Inhibition of telomerase activity in human HT-29 cells using biotin-labeled TeloTAGGG as primer at 125 nM preincubated for 48 hrs followed by primer addition measured after 30 mins by PCR-ELISA; format: cell-based; procedure, shortened: as §3

T1 sequence (O14746 whole entry): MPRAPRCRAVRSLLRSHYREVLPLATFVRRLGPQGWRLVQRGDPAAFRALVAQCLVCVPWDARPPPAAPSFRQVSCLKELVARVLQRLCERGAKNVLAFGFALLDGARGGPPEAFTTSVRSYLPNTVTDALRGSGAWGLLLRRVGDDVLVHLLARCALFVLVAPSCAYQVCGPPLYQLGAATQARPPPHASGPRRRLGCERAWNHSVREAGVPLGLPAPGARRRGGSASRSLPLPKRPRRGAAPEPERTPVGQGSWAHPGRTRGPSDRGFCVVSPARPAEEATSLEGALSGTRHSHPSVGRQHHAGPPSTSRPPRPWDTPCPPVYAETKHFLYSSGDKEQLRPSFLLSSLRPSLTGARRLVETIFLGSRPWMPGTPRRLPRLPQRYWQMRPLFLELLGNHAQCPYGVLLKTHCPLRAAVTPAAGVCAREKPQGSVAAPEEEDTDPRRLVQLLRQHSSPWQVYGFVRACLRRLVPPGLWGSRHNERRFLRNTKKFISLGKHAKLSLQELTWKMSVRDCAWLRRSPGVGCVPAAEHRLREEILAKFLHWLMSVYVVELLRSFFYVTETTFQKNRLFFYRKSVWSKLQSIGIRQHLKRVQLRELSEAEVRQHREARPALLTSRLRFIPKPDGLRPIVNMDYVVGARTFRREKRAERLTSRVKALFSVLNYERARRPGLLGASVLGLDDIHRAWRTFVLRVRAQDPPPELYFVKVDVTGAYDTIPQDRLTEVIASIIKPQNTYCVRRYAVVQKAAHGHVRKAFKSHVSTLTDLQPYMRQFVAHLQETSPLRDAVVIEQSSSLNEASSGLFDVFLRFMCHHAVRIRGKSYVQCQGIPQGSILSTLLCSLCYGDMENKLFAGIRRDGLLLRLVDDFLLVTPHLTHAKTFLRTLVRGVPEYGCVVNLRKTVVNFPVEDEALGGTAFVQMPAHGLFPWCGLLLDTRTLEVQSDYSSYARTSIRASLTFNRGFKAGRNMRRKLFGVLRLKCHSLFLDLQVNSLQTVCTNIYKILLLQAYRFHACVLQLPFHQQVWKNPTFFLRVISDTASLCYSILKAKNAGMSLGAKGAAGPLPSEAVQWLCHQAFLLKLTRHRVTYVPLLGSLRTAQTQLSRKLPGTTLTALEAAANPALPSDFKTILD

SMILES: C[C@@H]1CCC[C@@]2(O[C@H](O)C=CC2=O)O1
inhibition of growth at 0.25 µM [1]: 36.7%
inhibition of growth at 0.25 µM [2]: 63.7%
inhibition of growth at 0.25 µM [3]: 58.1%

inhibition [6]: 73.4%
inhibition [7]: 63%
inhibition [8]: 62%
IC50 [10]: 12.6 to 85.2 nM
inhibition [10]: Dose-dependent effect
IC50 [11]: 12.6 to 85.2 nM
inhibition [11]: Dose-dependent effect
inhibition [12]: 24%
inhibition [13]: 13.6%
inhibition [14]: 74%
inhibition [15]: 0%
inhibition [16]: 67.6%
inhibition [17]: 48.7%
inhibition [18]: 75.7%
IC50 [20]: 12.6 to 85.2 nM
inhibition [20]: Dose-dependent effect
inhibition [21]: 82.6%
inhibition [25]: 78.6%
inhibition [26]: 67.9%
inhibition [28]: 37.5%
inhibition [29]: 53.5%
IC50 [30]: 12.6 to 85.2 nM
inhibition [30]: Dose-dependent effect
inhibition [31]: 69%
SMILES: CC1CCCC2(OC(O)C=CC2=O)O1 (mixture of isomers)
inhibition of growth at 0.25 µM [4]: > 90%
inhibition of growth at 0.25 µM [5]: > 90%
inhibition of growth at 0.25 µM [9]: > 90%
inhibition of growth at 0.25 µM [19]: > 90%
fold change (FC) (SH-SY5Y [22]): 8.2
inhibition of growth at 0.25 µM [23]: > 90%
inhibition of growth at 0.25 µM [1]: 36.8%
Activity (SH-SY5Y [24]): Active
inhibition of growth at 0.25 µM [2]: 61.4%
inhibition of growth at 0.25 µM [3]: 56.1%
inhibition of growth at 0.25 µM [27]: > 90%

SMILES: C[C@H]1CCC[C@]2(O[C@@H](O)C=CC2=O)O1
inhibition of growth at 0.25 µM [1]: 40.4%
inhibition of growth at 0.25 µM [2]: 66.6%
inhibition of growth at 0.25 µM [3]: 64.4%
